Assays:
[1] = test system: Mus musculus; assay: Analgesic activity in mouse assessed as inhibition of phenylquinone-induced writhing administered orally 20 mins prior challenge relative to aspirin; assay type: functional
Summary of the method: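 Male mice, 18-20 g, dosed orally in "Government diluting fluid" vehicle, then given phenylquinone intraperitoneally 20 min later. Writhing observed over the following 10 min. Eight to ten mice per dose. Potency relative to aspirin taken from dose-response plots.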

[2] = test system: Rattus norvegicus; assay: Antiinflammatory activity in rat assessed as inhibition of carrageenan-induced paw edema compound administered orally 1 hr prior challenge relative to phenylbutazone; assay type: functional
Summary of the method: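 Female rats, 80-90 g, given test agent in "Government diluting fluid" 1 h before carrageenan injection into one hind paw. Rats killed 4 h after dosing; both hind paws excised and weighed. Potency relative to phenylbutazone read from dose-response plots of percent weight increase of inflamed over noninflamed paw. Usually at least three doses, six rats per dose.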

[3] = test system: Rattus norvegicus; assay: Antiinflammatory activity in rat arthritis model assessed as inhibition of Freund's adjuvant-induced swelling compound administered orally bid for 17 days starting on day 1 of challenge measured on day 18 relative to naproxen; assay type: functional
[4] = test system: Rattus norvegicus; assay: Antiinflammatory activity in rat assessed as inhibition of cotton pellet granuloma at 0.5 to 4 mg/kg/day, po administered for 7 days starting same day of challenge measured on day 7 relative to indomethacin; assay type: functional
Summary of the method: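 Cotton pellet granuloma in rats, by a modification of Meier's method. Vehicle "Government diluting fluid".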

[5] = test system: Canis familiaris; assay: Toxicity in dog assessed as emesis at 5 mg/kg, po administered as single dose; assay type: organism-based, Canis lupus familiaris; design: dose 5 mg/kg, route oral; conditions: in vivo
Summary of the method: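 Dogs given one oral dose (5, 10 or 30 mg/kg). Animals watched for signs of gastrointestinal intolerance, including emesis.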

[6] = organism: Rattus norvegicus; assay: Toxicity in rat assessed as gastric irritation (erosion) in starved rats; conditions: in vivo

SMILES | fold change (FC) [1] | fold change (FC) [2] | fold change (FC) [3] | fold change (FC) [4] | Activity [5] | ED50 [6] [mg/kg]
O=C(O)Cc1ccc2c(c1)C=Cc1ccccc1O2 | 0.3 | <0.4 |  |  |  | 
O=C(O)Cc1ccc2c(c1)C(=O)c1ccccc1CS2 | 1.5 | 0.3 |  |  |  | 
C1CCC(NC2CCCCC2)CC1.CCC(C(=O)O)c1ccc2c(c1)SCc1ccccc1C2=O (stereo not given) | 4 | 20 |  |  |  | 
O=C(O)Cc1ccc2c(c1)SCc1ccccc1C2 | 1 | 2 |  |  |  | 
O=C(O)Cc1ccc2c(c1)S(=O)(=O)Cc1ccccc1C2=O | 0.2 | <0.2 |  |  |  | 
O=C(O)Cc1cccc2c1SCc1ccccc1C2=O |  | <0.4 |  |  |  | 
O=C(O)Cc1ccc2c(c1)CSc1ccccc1C2=O | 1 | 1 |  |  |  | 
C1CCC(NC2CCCCC2)CC1.CC(C(=O)O)c1ccc2c(c1)CSc1ccccc1C2=O (stereo not given) | 2.5 | 2 |  |  |  | 
O=C(O)Cc1ccc2c(c1)SCc1sccc1C2=O | 4 | 4 |  |  |  | 
O=C(O)Cc1ccc2c(c1)CC(=O)c1ccccc1S2 | 1 | 0.4 |  |  |  | 
O=C(O)Cc1ccc2c(c1)C=Cc1ccccc1S2 | <1 | 2 |  |  |  | 
O=C(O)Cc1ccc2c(c1)CCc1ccccc1S2 | 3 | 7 | 0.5 | 0.07 |  | 
O=C(O)Cc1ccc2c(c1)C=Cc1ccccc1S2(=O)=O | 0.4 | 0.4 |  |  |  | 
O=C(O)Cc1ccc2c(c1)CCc1ccccc1S2(=O)=O | 1 | 0.4 |  |  |  | 
O=C(O)Cc1ccc2c(c1)CC(=O)c1ccccc1O2 | <0.2 | <0.6 |  |  |  | 
O=C(O)Cc1ccc2c(c1)CCc1ccccc1O2 | 1 | 0.4 |  |  |  | 
O=C(O)Cc1ccc2c(c1)Sc1ccccc1C(=O)C2 | 1 | 0.4 |  |  |  | 
O=C(O)Cc1ccc2c(c1)Sc1ccccc1C=C2 | <1 | <0.2 |  |  |  | 
O=C(O)Cc1ccc2c(c1)Sc1ccccc1CC2 | 2 | 0.2 |  |  |  | 
CC(C(=O)O)c1ccc2c(c1)SCc1ccccc1C2=O (racemic) | 20 | 115 | 70 | 2 | Toxic | 2
O=C(O)Cc1ccc2c(c1)SCc1ccccc1C2O (racemic) | <0.3 | <1 |  |  |  | 
O=C(O)Cc1ccc2c(c1)[S+]([O-])Cc1ccccc1C2=O (racemic) | <=0.5 | 0.5 |  |  |  | 
CC(C(=O)O)c1ccc2c(c1)SCc1sccc1C2=O (racemic) | 20 | 13 |  |  |  | 
C1CCC(NC2CCCCC2)CC1.CC(C(=O)O)c1ccc2c(c1)CCc1ccccc1S2 (racemic) | 5 | 3 |  |  |  | 
O=C(O)Cc1ccc2c(c1)CCc1ccccc1[S+]2[O-] (racemic) | 0.8 | <=0.2 |  |  |  | 
O=C(O)Cc1ccc2c(c1)SCc1ccccc1C2=O [TIOPINAC] | 14 | 40 | 10 | 0.8 | Non-toxic | 
